“And” between values parts separate entries of the source, which are not always exact repeats. Equal values may be shown once.
Columns and labels:
DNA topoisomerase II = DNA topoisomerase II (Homo sapiens, UniProt P11388+Q02880); assay: In vitro 50% inhibition of topoisomerase II mediated k-DNA decatenation; assay type: protein assay
HL-60 = assay: In vitro cytotoxicity against human leukemic HL-60 cell line.; assay type: functional, cell-based
Procedure, shortened: (§1)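 Growth inhibition over 72 h by XTT tetrazolium microculture assay with phenazine methosulfate-XTT for 6 h at 37 °C. Absorbance read at 450 and 630 nm. Six to seven concentrations per compound; IC50 from median-effect plot.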

L1210 = assay: The compound was tested for the cytotoxicity against L1210 cell lines; assay type: functional, cell-based; details: Mus musculus; procedure, shortened: as §1
CCRF S-180 = assay: The compound was tested for the cytotoxicity against S180 cell lines; assay type: functional, cell-based; details: Mus musculus; procedure, shortened: as §1
[1] = The compound was tested for the cytotoxicity DC-3F cell lines; assay type: functional, cell-based; details: Cricetulus griseus, DC3F
CCRF-CEM = assay: The compound was tested for the cytotoxicity against human leukemic CCRF-CEM cell lines; assay type: functional, cell-based
CEM-VM1 = assay: The compound was tested for the cytotoxicity against human leukemic CEM/VM-1 cell lines; assay type: functional, cell-based
CEM-VLB = assay: The compound was tested for the cytotoxicity against human leukemic CEM/VBL cell lines; assay type: functional, cell-based
DC3F/AD-II = assay: The compound was tested for the cytotoxicity against human leukemic DC-3F/ADII cell lines, activity is expressed as IC50 values.; assay type: functional, cell-based; details: Cricetulus griseus
Mus musculus [2] = species: Mus musculus; assay: Average tumor volume of the B-16 melanoma; assay type: functional
Procedure, shortened: (§2)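 BD2F1 female mice, 19-21 g, given subcutaneous 0.2 mL solid tumor brei; dosed ip in DMSO daily for 5 days from day 3 (AHMA 7.5-10 mg/kg, VP-16 10, m-AMSA 5 mg/kg). Tumor volume on day 14 as length × width × width/2 (mm3), expressed as T/C versus untreated. Five mice per dose; DMSO-only group included; two experiments.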

Mus musculus [3] = assay: The compound (10 mg/kg, ip) was tested for change in average weight of BDF2 mice bearing B16 melanoma.
Mus musculus [4] = assay: The compound ( ip) was tested for change in average weight of BDF2 mice bearing E0771 mammary adenocarcinoma.
Mus musculus [5] = assay: The compound (10 mg/kg, ip) was tested for change in average weight of BDF2 mice bearing Lewis lung carcinoma.
Mus musculus [6] = assay: The compound (7.5 mg/kg, ip) was tested for change in average weight of BDF2 mice bearing E0771 mammary adenocarcinoma; assay type: functional
Procedure, shortened: (§3)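 BD2F1 female mice, 19-21 g, carrying subcutaneous tumor brei (0.2 mL); compounds in DMSO given ip once daily × 5 starting day 3. Average body weight change (g) taken on day 14. Five mice per dose; untreated and DMSO-vehicle controls.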

Mus musculus [7] = species: Mus musculus; assay: Average tumor volume of the Lewis lung carcinoma; assay type: functional; procedure, shortened: as §2
Mus musculus [8] = species: Mus musculus; assay: Average tumor volume of the E0771 mammary adenocarcinoma,; assay type: functional; procedure, shortened: as §2
Mus musculus [9] = assay: The compound (7.5 mg/kg, ip) was tested for change in average weight of BDF2 mice bearing Lewis lung carcinoma.; assay type: functional; procedure, shortened: as §3
Mus musculus [10] = assay: The compound (7.5 mg/kg, ip) was tested for change in average weight of BDF2 mice bearing B16 melanoma.; assay type: functional; procedure, shortened: as §3

SMILES | IC50 (DNA topoisomerase II) | IC50 (HL-60) | IC50 (L1210) | other results
COc1ccc2c(Sc3ccc(COC(=O)NC(C)C)cc3)c3ccccc3nc2c1 | > 100000 nM | 1550 nM | – | –
O=C(O)CCC(=O)Nc1cc(COC(=O)CCC(=O)O)cc(Nc2c3ccccc3nc3ccccc23)c1 | > 100000 nM | 4300 nM | 990 nM | IC50 (CCRF S-180): 1830 nM
COc1ccc2c(Oc3ccc(COC(=O)NC(C)C)cc3)c3ccccc3nc2c1 | > 100000 nM | 420 nM | – | –
OCc1ccc(Oc2c3ccccc3nc3ccccc23)cc1 | > 100000 nM | 12800 nM | – | –
CC(C)NC(=O)OCc1ccc(Sc2c3ccccc3nc3ccccc23)cc1 | 50000 nM | 2830 nM | – | –
CNC(=O)OCc1ccc(Sc2c3ccccc3nc3cc(OC)ccc23)cc1 | > 100000 nM | 2710 nM | – | –
CC(=O)CCC(=O)Nc1cc(COC(=O)CCC(C)=O)cc(Nc2c3ccccc3nc3ccccc23)c1 | < 1000 nM | 15 nM | 98 nM | IC50 (CCRF S-180): 97 nM
CNC(=O)OCc1ccc(Oc2c3ccccc3nc3ccccc23)cc1 | 20000 nM | 680 nM | – | –
CNC(=O)OCc1ccc(Sc2c3ccccc3nc3ccccc23)cc1 | 20000 nM | 1960 nM | – | –
OCc1ccc(Sc2c3ccccc3nc3ccccc23)cc1 | > 100000 nM | 3330 nM | – | –
COc1ccc2c(Sc3ccc(CO)cc3)c3ccccc3nc2c1 | 50000 nM | 1830 nM | – | –
CC(C)NC(=O)OCc1ccc(Oc2c3ccccc3nc3ccccc23)cc1 | 20000 nM | 1490 nM | – | –
CNC(=O)OCc1ccc(Oc2c3ccccc3nc3cc(OC)ccc23)cc1 | 50000 nM | 950 nM | – | –
Nc1cc(CO)cc(Nc2c3ccccc3nc3ccccc23)c1 | 1000 nM | – | 16 nM | IC50 [1]: 5 nM; IC50 (CCRF-CEM): 263 nM; IC50 (CEM-VM1): 1600 nM; IC50 (CCRF S-180): 30 nM; IC50 (CEM-VLB): 3790 nM; IC50 (DC3F/AD-II): 54 nM
COc1ccc2c(Oc3ccc(CO)cc3)c3ccccc3nc2c1 | 20000 nM | 1040 nM | – | –
O=C(O)CCC(=O)Nc1cc(CO)cc(Nc2c3ccccc3nc3ccccc23)c1 | 20000 nM | 5000 nM | 330 nM | IC50 (CCRF S-180): 1070 nM
CC(=O)OCc1cc(N)cc(Nc2c3ccccc3nc3ccccc23)c1 | – | 28 nM | 34 nM | –
CC(=O)Nc1cc(CO)cc(Nc2c3ccccc3nc3ccccc23)c1 | – | 18 nM | 28 nM | –
CC(=O)CCC(=O)Nc1cc(CO)cc(Nc2c3ccccc3nc3ccccc23)c1 | < 1000 nM | 25 nM | 45 nM | IC50 (CCRF S-180): 70 nM
Cl.Nc1cc(CO)cc(Nc2c3ccccc3nc3ccccc23)c1 | – | 25 nM | – | T/C (Mus musculus [2]): 0.23 and 0.18; AWC (Mus musculus [3]): -1.9 g; AWC (Mus musculus [4]): 0.6 g; AWC (Mus musculus [5]): -0.4 g; AWC (Mus musculus [6]): 0.6 g; T/C (Mus musculus [7]): 0.55 and 0.23; T/C (Mus musculus [8]): 0.13 and 0.14; AWC (Mus musculus [9]): 0.1 g; AWC (Mus musculus [10]): -0.3 g

Source: ChEMBL document CHEMBL1128514, “9-substituted acridine derivatives with long half-life and potent antitumor activity: synthesis and structure-activity relationships” (J Med Chem, 1995)
